In ChEMBL document CHEMBL1147807, “Identification of 2-acylaminothiophene-3-carboxamides as potent inhibitors of FLT3” (Bioorg Med Chem Lett, 2006):

Key:
[1] = target: Tyrosine-protein kinase receptor UFO (Homo sapiens) (UniProt P30530); assay: Inhibition of human Axl kinase at 3 uM in presence of 10 uM ATP
Procedure, shortened: (§1)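 Selectivity panel run at a single compound concentration of 3 µM with 10 µM ATP. Read-out is % inhibition of each kinase. Values are averages of duplicate experiments.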

[2] = target: T1, Cytoplasmic tyrosine-protein kinase BMX (Homo sapiens) (UniProt P51813); assay: Inhibition of human Bmx kinase at 3 uM in presence of 10 uM ATP; procedure, shortened: as §1
T1 sequence (whole entry): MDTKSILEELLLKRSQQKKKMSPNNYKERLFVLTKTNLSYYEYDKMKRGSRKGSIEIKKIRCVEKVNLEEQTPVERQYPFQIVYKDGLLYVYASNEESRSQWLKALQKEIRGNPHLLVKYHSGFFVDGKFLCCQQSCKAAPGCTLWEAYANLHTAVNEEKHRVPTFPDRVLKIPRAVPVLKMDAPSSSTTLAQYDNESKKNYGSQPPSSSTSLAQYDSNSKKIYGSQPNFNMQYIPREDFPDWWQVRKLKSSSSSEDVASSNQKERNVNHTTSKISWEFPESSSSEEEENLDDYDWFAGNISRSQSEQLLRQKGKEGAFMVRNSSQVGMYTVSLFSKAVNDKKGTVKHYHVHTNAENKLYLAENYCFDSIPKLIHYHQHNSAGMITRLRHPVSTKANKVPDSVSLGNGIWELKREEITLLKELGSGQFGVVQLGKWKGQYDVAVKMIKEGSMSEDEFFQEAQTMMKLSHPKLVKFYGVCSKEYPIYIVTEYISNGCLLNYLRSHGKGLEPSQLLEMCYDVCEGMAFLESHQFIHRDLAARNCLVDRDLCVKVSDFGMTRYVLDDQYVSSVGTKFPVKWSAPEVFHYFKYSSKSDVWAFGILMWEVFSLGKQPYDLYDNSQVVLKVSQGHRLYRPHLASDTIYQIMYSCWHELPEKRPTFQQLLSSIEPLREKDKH

[3] = target: Cyclin-dependent kinase 7/ cyclin H (Homo sapiens) (UniProt P51946+P50613); assay: Inhibition of human CDK7/cyclin H/MAT1 at 3 uM in presence of 10 uM ATP; assay type: protein-complex assay; procedure, shortened: as §1
[4] = target: Tyrosine-protein kinase Fyn (Homo sapiens) (UniProt P06241); assay: Inhibition of human Fyn at 3 uM in presence of 10 uM ATP; procedure, shortened: as §1
[5] = target: Glycogen synthase kinase-3 beta (Homo sapiens) (UniProt P49841); assay: Inhibition of human GSK3-beta at 3 uM in presence of 10 uM ATP; procedure, shortened: as §1
[6] = target: Hepatocyte growth factor receptor (Homo sapiens) (UniProt P08581); assay: Inhibition of human Met at 3 uM in presence of 10 uM ATP; procedure, shortened: as §1
[7] = target: T2, Serine/threonine-protein kinase D1 (Homo sapiens) (UniProt Q15139); assay: Inhibition of human PKC mu at 3 uM in presence of 10 uM ATP; procedure, shortened: as §1
T2 sequence (whole entry): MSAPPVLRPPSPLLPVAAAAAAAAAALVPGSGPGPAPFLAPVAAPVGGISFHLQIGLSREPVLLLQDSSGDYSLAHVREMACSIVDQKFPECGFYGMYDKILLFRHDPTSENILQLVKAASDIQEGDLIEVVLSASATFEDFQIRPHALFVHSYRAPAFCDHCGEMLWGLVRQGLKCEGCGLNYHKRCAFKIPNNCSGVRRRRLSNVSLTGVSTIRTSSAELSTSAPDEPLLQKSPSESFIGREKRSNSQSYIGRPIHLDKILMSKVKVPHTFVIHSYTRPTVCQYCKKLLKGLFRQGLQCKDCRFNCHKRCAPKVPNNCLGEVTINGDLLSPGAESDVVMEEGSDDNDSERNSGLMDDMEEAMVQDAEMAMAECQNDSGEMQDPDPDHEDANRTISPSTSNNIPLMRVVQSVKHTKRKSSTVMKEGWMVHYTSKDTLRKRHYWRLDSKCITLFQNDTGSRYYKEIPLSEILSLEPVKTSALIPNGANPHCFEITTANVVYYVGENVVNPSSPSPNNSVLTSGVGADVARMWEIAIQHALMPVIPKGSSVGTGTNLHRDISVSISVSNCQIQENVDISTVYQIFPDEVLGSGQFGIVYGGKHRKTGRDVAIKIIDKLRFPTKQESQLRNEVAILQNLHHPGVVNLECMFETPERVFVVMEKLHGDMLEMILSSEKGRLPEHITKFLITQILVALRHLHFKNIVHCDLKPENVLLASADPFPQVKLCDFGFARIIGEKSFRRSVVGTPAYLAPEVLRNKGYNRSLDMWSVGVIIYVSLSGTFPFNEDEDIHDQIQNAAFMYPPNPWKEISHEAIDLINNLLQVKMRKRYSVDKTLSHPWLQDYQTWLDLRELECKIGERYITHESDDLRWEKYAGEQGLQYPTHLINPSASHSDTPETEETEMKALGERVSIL

[8] = target: RAF proto-oncogene serine/threonine-protein kinase (Homo sapiens) (UniProt P04049); assay: Inhibition of human c-RAF at 3 uM in presence of 10 uM ATP; procedure, shortened: as §1
RAF proto-oncogene serine/threonine-protein kinase (Homo sapiens), sequence (P04049 whole entry): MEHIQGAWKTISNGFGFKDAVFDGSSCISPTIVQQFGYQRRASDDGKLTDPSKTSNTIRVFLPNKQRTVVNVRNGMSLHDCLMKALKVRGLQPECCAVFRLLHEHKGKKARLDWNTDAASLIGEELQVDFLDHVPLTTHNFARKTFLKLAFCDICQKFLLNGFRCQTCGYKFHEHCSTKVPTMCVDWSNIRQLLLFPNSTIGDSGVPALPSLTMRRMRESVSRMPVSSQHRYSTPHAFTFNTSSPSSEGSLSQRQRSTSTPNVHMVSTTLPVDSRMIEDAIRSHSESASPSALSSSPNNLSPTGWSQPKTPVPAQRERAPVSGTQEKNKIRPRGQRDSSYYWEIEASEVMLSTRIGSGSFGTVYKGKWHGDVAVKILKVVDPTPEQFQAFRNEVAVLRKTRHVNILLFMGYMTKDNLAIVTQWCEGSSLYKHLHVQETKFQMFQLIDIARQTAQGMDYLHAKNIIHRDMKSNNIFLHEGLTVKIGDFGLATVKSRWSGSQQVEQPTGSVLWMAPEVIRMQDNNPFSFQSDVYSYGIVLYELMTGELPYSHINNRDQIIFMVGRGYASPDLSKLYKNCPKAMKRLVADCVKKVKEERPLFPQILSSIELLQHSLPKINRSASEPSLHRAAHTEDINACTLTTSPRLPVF

Tyrosine-protein kinase receptor UFO (Homo sapiens), sequence (P30530 whole entry): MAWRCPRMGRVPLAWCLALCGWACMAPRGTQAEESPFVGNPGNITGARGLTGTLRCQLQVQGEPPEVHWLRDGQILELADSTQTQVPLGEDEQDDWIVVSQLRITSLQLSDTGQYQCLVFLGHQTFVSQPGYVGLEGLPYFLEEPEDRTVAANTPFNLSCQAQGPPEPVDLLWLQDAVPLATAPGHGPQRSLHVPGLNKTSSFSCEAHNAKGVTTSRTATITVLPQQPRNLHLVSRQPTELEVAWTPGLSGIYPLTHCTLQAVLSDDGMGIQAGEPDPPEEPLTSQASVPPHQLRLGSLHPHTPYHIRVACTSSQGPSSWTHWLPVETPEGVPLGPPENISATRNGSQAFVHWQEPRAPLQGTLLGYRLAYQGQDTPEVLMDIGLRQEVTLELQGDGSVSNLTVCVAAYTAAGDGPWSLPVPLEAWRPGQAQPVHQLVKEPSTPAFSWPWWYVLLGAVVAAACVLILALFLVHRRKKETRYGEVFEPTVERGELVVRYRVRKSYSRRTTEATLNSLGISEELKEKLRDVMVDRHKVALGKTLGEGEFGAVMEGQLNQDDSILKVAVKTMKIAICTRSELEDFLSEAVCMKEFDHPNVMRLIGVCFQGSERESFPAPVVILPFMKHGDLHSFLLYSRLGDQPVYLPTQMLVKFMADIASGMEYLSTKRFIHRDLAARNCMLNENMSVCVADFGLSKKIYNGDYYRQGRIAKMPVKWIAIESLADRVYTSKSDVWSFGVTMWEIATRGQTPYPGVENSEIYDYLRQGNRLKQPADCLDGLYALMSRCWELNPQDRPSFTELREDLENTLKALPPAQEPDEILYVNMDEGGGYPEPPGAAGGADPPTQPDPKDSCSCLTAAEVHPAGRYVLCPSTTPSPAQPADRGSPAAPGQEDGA
Glycogen synthase kinase-3 beta (Homo sapiens), sequence (P49841 whole entry, looked up): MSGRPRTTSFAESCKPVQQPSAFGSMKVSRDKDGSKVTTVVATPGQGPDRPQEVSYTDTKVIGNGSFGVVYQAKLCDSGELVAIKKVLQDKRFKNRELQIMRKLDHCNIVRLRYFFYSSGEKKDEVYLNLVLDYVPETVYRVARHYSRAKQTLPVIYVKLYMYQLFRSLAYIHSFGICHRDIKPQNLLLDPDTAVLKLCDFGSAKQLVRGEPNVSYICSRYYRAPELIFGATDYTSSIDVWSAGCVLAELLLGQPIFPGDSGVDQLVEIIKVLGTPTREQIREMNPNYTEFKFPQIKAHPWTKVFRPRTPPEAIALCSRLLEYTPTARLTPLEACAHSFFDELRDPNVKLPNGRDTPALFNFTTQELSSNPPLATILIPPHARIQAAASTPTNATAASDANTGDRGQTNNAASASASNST
Tyrosine-protein kinase Fyn (Homo sapiens), sequence (P06241 2-537 limits assumed): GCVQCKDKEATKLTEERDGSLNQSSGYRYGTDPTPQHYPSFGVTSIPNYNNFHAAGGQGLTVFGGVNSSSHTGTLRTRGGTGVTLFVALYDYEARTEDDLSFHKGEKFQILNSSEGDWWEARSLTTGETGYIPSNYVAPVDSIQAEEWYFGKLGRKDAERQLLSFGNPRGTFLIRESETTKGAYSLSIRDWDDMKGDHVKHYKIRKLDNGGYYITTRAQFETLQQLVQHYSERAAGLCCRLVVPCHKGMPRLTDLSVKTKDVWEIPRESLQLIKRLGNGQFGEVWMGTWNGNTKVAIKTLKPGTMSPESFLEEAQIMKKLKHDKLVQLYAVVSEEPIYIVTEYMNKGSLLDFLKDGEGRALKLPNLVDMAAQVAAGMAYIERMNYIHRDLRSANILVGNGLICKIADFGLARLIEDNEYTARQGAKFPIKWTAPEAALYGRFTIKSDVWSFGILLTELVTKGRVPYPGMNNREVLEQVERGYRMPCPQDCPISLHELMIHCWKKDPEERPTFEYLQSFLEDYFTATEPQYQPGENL
Hepatocyte growth factor receptor (Homo sapiens), sequence (P08581 whole entry): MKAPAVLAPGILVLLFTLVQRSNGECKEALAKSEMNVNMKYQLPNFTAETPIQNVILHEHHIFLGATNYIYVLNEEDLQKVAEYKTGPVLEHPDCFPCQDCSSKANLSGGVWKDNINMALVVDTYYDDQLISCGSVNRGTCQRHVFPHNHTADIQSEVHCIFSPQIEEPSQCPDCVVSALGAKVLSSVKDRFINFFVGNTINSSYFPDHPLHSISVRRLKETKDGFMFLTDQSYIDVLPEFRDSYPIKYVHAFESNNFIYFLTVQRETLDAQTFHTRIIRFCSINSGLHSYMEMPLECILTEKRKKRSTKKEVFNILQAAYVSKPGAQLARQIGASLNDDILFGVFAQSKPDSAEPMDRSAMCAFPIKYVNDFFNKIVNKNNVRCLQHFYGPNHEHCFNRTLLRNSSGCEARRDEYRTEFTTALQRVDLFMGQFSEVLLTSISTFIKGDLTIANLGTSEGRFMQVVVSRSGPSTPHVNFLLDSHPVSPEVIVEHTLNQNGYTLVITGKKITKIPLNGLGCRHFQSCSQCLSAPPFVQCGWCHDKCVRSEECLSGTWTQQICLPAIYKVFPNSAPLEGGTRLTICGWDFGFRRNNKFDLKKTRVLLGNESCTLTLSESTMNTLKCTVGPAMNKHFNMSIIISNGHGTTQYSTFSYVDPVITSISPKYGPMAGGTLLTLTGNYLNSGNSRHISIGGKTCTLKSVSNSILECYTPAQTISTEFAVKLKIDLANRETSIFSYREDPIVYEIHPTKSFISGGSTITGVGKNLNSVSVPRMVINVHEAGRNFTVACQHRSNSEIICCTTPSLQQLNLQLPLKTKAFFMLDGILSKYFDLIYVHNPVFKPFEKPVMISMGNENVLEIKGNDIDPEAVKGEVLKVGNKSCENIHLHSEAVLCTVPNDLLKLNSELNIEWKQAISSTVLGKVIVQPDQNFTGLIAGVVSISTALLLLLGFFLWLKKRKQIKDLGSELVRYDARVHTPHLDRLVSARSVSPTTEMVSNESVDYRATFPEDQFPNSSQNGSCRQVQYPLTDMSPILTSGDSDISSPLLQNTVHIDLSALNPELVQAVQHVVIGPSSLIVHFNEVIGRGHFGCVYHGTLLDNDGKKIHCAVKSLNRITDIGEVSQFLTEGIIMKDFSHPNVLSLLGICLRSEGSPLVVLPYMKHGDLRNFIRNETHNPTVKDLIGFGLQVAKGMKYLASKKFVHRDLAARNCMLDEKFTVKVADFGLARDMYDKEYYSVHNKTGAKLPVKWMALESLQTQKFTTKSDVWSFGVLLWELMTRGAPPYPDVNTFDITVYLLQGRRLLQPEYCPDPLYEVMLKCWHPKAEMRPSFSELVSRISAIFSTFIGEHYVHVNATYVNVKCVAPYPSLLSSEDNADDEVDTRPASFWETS

inhibition [1]: -10% | inhibition [2]: 9% | inhibition [3]: -1% | inhibition [4]: 33% | inhibition [5]: -2% | inhibition [6]: 13% | inhibition [7]: 3% | inhibition [8]: -1%
Compound: COc1ccc(C(=O)Nc2sc3c(c2C(N)=O)CCCC3)cc1OC
